We go through five compounds from ChEMBL document CHEMBL1759857, “Synthesis and evaluation of isatin analogs as caspase-3 inhibitors: introduction of a hydrophilic group increases potency in a whole cell assay” (Bioorg Med Chem Lett, 2011).

One experiment addresses T1, Caspase-7 (Homo sapiens, UniProt P55210).
T1 sequence (P55210 whole entry): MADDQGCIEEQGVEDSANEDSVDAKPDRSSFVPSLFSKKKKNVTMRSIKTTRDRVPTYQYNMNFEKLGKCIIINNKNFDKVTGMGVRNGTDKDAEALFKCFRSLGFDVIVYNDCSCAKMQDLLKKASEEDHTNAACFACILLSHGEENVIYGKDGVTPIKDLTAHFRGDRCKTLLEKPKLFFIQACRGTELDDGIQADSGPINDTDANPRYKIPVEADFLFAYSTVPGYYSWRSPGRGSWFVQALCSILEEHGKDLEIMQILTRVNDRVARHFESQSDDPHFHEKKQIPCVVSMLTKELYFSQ
The experiment is described as follows: Inhibition of caspase 7 by fluorometric assay.

For a further experiment, the target named is T2, Caspase-6 (Homo sapiens, UniProt P55212).
T2 sequence (P55212 whole entry): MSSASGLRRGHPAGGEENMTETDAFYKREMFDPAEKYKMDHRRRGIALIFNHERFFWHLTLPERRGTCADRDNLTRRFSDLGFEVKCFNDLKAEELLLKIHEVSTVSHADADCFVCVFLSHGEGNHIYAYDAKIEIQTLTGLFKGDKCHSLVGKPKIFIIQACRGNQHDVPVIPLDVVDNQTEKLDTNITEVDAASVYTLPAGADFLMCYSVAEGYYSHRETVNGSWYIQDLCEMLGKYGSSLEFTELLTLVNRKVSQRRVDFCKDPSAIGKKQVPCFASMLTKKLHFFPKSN
The experiment is described as follows: Inhibition of caspase 6 by fluorometric assay. In short, it runs like this:
(§1)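 Recombinant caspases were tested in a standard fluorometric enzyme assay. IC50 is reported as mean ± SD of at least three independent assays.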

The target in experiment [1] is T3, Caspase-3 (Homo sapiens, UniProt P42574).
T3 sequence (P42574 whole entry): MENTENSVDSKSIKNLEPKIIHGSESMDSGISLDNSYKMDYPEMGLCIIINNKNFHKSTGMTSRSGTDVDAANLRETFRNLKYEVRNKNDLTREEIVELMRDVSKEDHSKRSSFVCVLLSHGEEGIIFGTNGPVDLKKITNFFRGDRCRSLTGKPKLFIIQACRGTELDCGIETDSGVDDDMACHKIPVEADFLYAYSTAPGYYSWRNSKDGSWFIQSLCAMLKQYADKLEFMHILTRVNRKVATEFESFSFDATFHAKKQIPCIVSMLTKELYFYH
The experiment is described as follows: Inhibition of human caspase 3 by fluorometric assay. In short, it runs like this: as §1

The target of a further experiment is Caspase-8 (Homo sapiens, UniProt Q14790). Kind of experiment: Inhibition of caspase 8 by fluorometric assay. The method in brief:
as §1

The target of experiment [2] is T3, Caspase-3. Kind of experiment: Inhibition of staurosporine induced activation of caspase 3 activation in human Hela cells assessed as hydrolysis of Z-DEVD-R110 substrate by microplate fluorescence assay. It counts as cell-based. In short, it runs like this: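 HeLa cells were seeded at 1-2×10^4 per well and left to adhere overnight at 37°C in 5% CO2. […] A homogeneous caspase-3/7 kit with cell-permeable Z-DEVD-R110 was then used, reading fluorescence at ex 485/em 535 nm. EC50 was taken from dose-response curves, as mean ± SD of ≥3 independent experiments.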

The next experiment deals with T4, Caspase-1 (Homo sapiens, UniProt P29466).
T4 sequence (P29466 whole entry): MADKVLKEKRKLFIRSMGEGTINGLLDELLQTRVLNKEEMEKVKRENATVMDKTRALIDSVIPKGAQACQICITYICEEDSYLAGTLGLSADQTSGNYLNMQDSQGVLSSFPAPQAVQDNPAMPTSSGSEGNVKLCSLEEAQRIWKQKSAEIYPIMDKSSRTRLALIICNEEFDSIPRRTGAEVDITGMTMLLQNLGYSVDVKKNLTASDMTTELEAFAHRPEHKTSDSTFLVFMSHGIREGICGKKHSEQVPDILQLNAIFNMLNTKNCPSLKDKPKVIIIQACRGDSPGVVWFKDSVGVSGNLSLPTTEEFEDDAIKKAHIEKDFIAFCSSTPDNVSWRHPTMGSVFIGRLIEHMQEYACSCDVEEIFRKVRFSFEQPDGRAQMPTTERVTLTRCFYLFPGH
The experiment is described as follows: Inhibition of caspase 1 by fluorometric assay. In short, it runs like this: as §1

Sequence of Caspase-8 (Q14790 217-374 limits assumed): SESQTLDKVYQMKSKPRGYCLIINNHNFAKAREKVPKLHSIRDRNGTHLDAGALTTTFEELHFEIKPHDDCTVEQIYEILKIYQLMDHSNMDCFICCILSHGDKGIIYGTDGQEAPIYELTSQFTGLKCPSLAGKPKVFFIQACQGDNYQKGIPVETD
Sequence of Caspase-8 (Q14790 385-479 limits assumed): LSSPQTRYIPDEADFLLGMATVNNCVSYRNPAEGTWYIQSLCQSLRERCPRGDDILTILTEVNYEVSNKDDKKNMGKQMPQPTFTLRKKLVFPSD

By IC50 is commonly meant the point on the concentration scale where inhibition reaches its midpoint. The low end stands for inhibition by little substance, the high end for a need for much substance. Usually EC50 stands for the concentration that produces a half-maximal response. Regarding `O=C1C(=O)N(Cc2cn(CCF)nn2)c2ccc(S(=O)(=O)N3CCC[C@H]3COc3ccccc3)cc21`, the IC50 was 12.4 nM against Caspase-7; 9.97 µM against Caspase-6; 12.2 nM at Caspase-3 [1]; more than 50 µM against Caspase-8; more than 20 µM on Caspase-1. Further, the EC50 at Caspase-3 [2] came to 930 nM.

In the case of `O=C1C(=O)N(Cc2ccc(OCCOCCOCCF)cc2)c2ccc(S(=O)(=O)N3CCC[C@H]3COc3ccccc3)cc21`, the IC50 was 17.6 nM at Caspase-7; 7.67 µM on Caspase-6; 13.7 nM on Caspase-3 [1]; more than 50 µM on Caspase-8; more than 50 µM on Caspase-1. Further, the EC50 at Caspase-3 [2] came out at 1300 nM.

Regarding `O=C1C(=O)N(Cc2cn(CCF)nn2)c2ccc(S(=O)(=O)N3CC[C@H]3COc3ccc(F)cc3F)cc21`, the IC50 was 15.3 nM at Caspase-7; 4.7 µM against Caspase-6; 13.4 nM on Caspase-3 [1]; more than 50 µM on Caspase-8; more than 20 µM at Caspase-1. For the same compound, the EC50 at Caspase-3 [2] came out at 1060 nM.

Take `O=C1C(=O)N(Cc2ccc(OCCOCCF)cc2)c2ccc(S(=O)(=O)N3CC[C@H]3COc3ccccc3)cc21`: the IC50 on Caspase-7 was 28.9 nM; against Caspase-6, more than 10 µM; on Caspase-3 [1], 27.9 nM; against Caspase-8, more than 50 µM; on Caspase-1, more than 50 µM. In addition, the EC50 on Caspase-3 [2] came out at 2150 nM.

Turning to `O=C1C(=O)N(Cc2ccc(OCCF)cc2)c2ccc(S(=O)(=O)N3CCC[C@H]3COc3cccnc3)cc21`, the IC50 against Caspase-7 was 11.3 nM; at Caspase-6, 6.9 µM; at Caspase-3 [1], 3.1 nM; against Caspase-8, more than 50 µM; on Caspase-1, more than 20 µM. Further, the concentration for a half-maximal effect (EC50) on Caspase-3 [2] was 390 nM.
